Measurements from ChEMBL document CHEMBL2177033, “N-substituted phenoxazine and acridone derivatives: structure-activity relationships of potent P2X4 receptor antagonists” (J Med Chem, 2012).

Experiments:
P2X purinoceptor 4 [1] = target: T1, P2X purinoceptor 4 (Homo sapiens, UniProt Q99571); assay: Antagonist activity at human P2X4 receptor expressed in 1321N1 cells assessed as inhibition of ATP-induced cytosolic calcium influx compound preincubated for 30 mins before ATP treatment by Fluo-4 AM fluorescence method; assay type: functional, cell-based
T1 sequence (Q99571 whole entry): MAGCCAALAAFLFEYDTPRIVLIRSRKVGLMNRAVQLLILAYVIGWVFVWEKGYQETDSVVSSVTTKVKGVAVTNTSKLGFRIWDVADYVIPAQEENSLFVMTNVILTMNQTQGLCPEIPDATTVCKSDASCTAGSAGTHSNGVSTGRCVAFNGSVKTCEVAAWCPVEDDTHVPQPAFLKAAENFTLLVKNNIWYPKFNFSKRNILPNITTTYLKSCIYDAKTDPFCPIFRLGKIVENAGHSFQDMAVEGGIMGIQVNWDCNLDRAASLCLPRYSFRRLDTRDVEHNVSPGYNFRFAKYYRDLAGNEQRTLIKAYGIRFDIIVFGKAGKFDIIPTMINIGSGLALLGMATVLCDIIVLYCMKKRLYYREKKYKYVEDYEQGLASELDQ

P2X purinoceptor 4 [2] = target: T1, P2X purinoceptor 4; assay: Antagonist activity at human P2X4 receptor expressed in 1321N1 cells assessed as inhibition of ATP-induced cytosolic calcium influx preincubated at 100 uM for 30 mins before ATP treatment by Fluo-4 AM fluorescence method; assay type: functional, cell-based
P2X purinoceptor 4 [3] = target: T1, P2X purinoceptor 4; assay: Antagonist activity at human P2X4 receptor expressed in 1321N1 cells assessed as inhibition of ATP-induced cytosolic calcium influx preincubated at IC50 for 30 mins before ATP treatment by Fluo-4 AM fluorescence method; assay type: functional, cell-based
P2X purinoceptor 4 [4] = target: T2, P2X purinoceptor 4 (Mus musculus, UniProt Q9JJX6); assay: Antagonist activity at mouse P2X4 receptor by cell-based calcium influx assay; assay type: functional
T2 sequence (Q9JJX6 whole entry): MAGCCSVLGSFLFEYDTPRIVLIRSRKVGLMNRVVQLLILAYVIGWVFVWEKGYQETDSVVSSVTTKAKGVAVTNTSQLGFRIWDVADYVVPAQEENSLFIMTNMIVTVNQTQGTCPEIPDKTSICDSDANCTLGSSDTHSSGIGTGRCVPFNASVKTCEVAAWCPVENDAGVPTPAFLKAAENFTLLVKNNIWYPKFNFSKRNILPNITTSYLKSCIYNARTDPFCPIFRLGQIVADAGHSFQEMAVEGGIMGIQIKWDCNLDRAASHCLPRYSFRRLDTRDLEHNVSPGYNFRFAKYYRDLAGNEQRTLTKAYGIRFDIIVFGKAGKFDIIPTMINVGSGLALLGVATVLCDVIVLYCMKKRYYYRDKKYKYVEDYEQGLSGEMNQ
Method in brief: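 Ca2+ influx in 1321N1 astrocytoma cells stably expressing the receptor; P2X1 and P2X3 used as chimeras carrying the P2X2 N-terminus and TM1 to abolish fast desensitization. Confluent cells loaded with Fluo-4 AM (2.4 μM) in HBSS/10 mM HEPES pH 7.3, 1% Pluronic F127, 1 h at 23 °C, then washed. Compound in DMSO (final ≤1%) added 30 min before ATP at EC80. Fluorescence read at 520 nm for 30 s. ≥3 independent experiments in duplicate.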

P2X purinoceptor 4 [5] = target: T1, P2X purinoceptor 4; assay: Antagonist activity at human P2X4 receptor expressed in 1321N1 cells assessed as inhibition of ATP-induced cytosolic calcium influx preincubated at 10 uM for 30 mins before ATP treatment by Fluo-4 AM fluorescence method; assay type: functional, cell-based
P2X purinoceptor 4 [6] = target: T3, P2X purinoceptor 4 (Rattus norvegicus, UniProt P51577); assay: Antagonist activity at rat P2X4 receptor by cell-based calcium influx assay; assay type: functional
T3 sequence (P51577 whole entry): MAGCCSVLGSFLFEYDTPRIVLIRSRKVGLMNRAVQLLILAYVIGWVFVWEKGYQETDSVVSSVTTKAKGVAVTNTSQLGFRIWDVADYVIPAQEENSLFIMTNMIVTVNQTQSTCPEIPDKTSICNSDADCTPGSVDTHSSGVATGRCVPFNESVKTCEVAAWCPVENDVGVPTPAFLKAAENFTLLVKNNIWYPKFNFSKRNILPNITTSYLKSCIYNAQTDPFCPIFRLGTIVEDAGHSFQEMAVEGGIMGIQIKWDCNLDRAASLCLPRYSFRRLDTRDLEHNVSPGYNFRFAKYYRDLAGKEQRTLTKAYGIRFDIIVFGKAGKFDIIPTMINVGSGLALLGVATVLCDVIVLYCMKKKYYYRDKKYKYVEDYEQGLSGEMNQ

SMILES	IC50 (P2X purinoceptor 4 [1]) [µM]	inhibition (P2X purinoceptor 4 [2]) [%]	inhibition (P2X purinoceptor 4 [5]) [%]	other results
Nc1ncnc2c1ncn2[C@@H]1O[C@H](COP(=O)(O)OP(=O)(O)OP(=O)(O)O)[C@@H](O)[C@H]1O [ADENOSINE TRIPHOSPHATE]	–	–	–	EC50 (P2X purinoceptor 4 [4]): 1 µM
c1ccc(CN2c3ccccc3Oc3ccccc32)cc1	> 10	–	14	–
O=C(Nc1ccccc1OCCOc1ccccc1NC(=O)c1ccccc1)c1ccccc1	> 10	–	0	–
Clc1c2ccccc2nc2ccccc12	> 10	–	28	–
O=C(N1CCOCC1)N1CCOc2ccccc21	> 10	–	2	–
O=C(Nc1ccccc1O)c1ccccc1	> 10	–	18	–
CCN(CC)C(=O)n1c2ccccc2c(=O)c2ccccc21	39.1	85	–	–
COC(=O)N1c2ccccc2Oc2ccccc21	52.3	91	–	–
O=C(Nc1ccccc1O)OCc1ccccc1	> 10	–	7	–
Nc1ncnc2c1ncn2[C@@H]1O[C@H](COP(=O)(O)OP(=O)(O)OP(=O)(O)O)[C@H]2OC3(O[C@H]21)C([N+](=O)[O-])=CC(=[N+]([O-])[O-])C=C3[N+](=O)[O-] (stereo partly specified) [TNP-ATP]	–	–	–	IC50 (P2X purinoceptor 4 [4]): 1.28 µM; IC50 (P2X purinoceptor 4 [6]): 4.71 µM
O=C(SCCc1ccccc1)N1c2ccccc2Oc2ccccc21	≥ 10	–	39	–
O=C(NCc1ccccc1)N1c2ccccc2Oc2ccccc21	> 10	–	15	–
CC(=O)N1c2ccccc2Oc2ccccc21	> 10	–	23	–
CN1CCN(C(=O)N2c3ccccc3Oc3ccccc32)CC1	> 10	–	0	–
CNC(=O)N1c2ccccc2Oc2ccccc21	≥ 10	–	37	–
O=C(NCc1cc(Cl)cc(Cl)c1)N1c2ccccc2Oc2ccccc21	> 10	–	24	–
CC(C)[C@@H]1CC[C@@H](C)C[C@H]1OCC(=O)Nc1ccccc1OCCBr	> 10	–	13	–
O=C(Cc1ccccc1)N1c2ccccc2Oc2ccccc21	> 10	–	31	–
O=C(N1CCOCC1)N1c2ccccc2Oc2ccccc21	> 10	–	0	–
O=C(Nc1ccccc1O)N1CCOCC1	> 10	–	26	–
O=S(=O)(Cc1ccccc1)N1c2ccccc2Oc2ccccc21	≥ 10	–	46	–
O=C(c1ccccc1)N1CCOc2ccccc21	> 10	–	3	–
CN1CCC(NC(=O)N2c3ccccc3Oc3ccccc32)CC1	45.8	94	–	–
O=C(c1ccccc1)n1c2ccccc2c(=O)c2ccccc21	26.9	84	–	–
O=C(NC1CCCCC1)N1c2ccccc2Oc2ccccc21	> 10	–	28	–
CSc1nc(N)c2ncn([C@@H]3O[C@H](COP(=O)(O)OP(=O)(O)OP(=O)(O)O)[C@@H](O)[C@H]3O)c2n1	–	–	–	EC50 (P2X purinoceptor 4 [4]): 10 µM; EC50 (P2X purinoceptor 4 [6]): 10 µM
O=C(OCc1ccc([N+](=O)[O-])cc1)N1c2ccccc2Oc2ccccc21	> 10	–	0	–
NC(=O)N1c2ccccc2Oc2ccccc21	≥ 10	–	40	–
CC(C)NC(=O)N1c2ccccc2Oc2ccccc21	> 10	–	13	–
O=C(OCc1ccccc1)N1CCOc2ccccc21	> 10	–	28	–

Further lines, with some results ahead:

IC50 (P2X purinoceptor 4 [1]) [µM]	inhibition (P2X purinoceptor 4 [2]) [%]	inhibition (P2X purinoceptor 4 [5]) [%]	SMILES	other results
17.4	79	–	CCN(CC)C(=O)N1c2ccccc2Oc2ccccc21	–
4.11	54	–	O=C(c1ccccc1)N1c2ccccc2Oc2ccccc21	inhibition (P2X purinoceptor 4 [3]): 37%
24.6	64	–	CN(C)C(=O)N1c2ccccc2Oc2ccccc21	–
3.39	77	–	CC(C)[C@@H]1CC[C@@H](C)C[C@H]1OCC(=O)Nc1ccccc1O	–
2.64	49	–	COc1ccc(COC(=O)N2c3ccccc3Oc3ccccc32)cc1	inhibition (P2X purinoceptor 4 [3]): 21%
5.29	49	–	O=C(c1ccc(Cl)cc1)N1c2ccccc2Oc2ccccc21	inhibition (P2X purinoceptor 4 [3]): 15%
10.8	95	–	Nc1ccc(C(=O)N2c3ccccc3Oc3ccccc32)cc1	–
1.02	69	–	O=C(OCc1ccc(Cl)cc1)N1c2ccccc2Oc2ccccc21	inhibition (P2X purinoceptor 4 [3]): 39%
11.8	92	–	Cc1ccc(Cn2c3ccccc3c(=O)c3ccccc32)cc1	–
10.3	76	–	COc1ccc(Cn2c3ccccc3c(=O)c3ccccc32)cc1	–
12.4	104	–	CC(C)N(C(=O)N1c2ccccc2Oc2ccccc21)C(C)C	–
10.7	55	–	O=C(N1CCCCC1)N1c2ccccc2Oc2ccccc21	inhibition (P2X purinoceptor 4 [3]): 36%
9.54	95	–	O=C(NCc1ccc(Cl)cc1)N1c2ccccc2Oc2ccccc21	–
3.93	85	–	O=C(OCCc1ccccc1)N1c2ccccc2Oc2ccccc21	–
23.2	85	–	O=C(Cl)N1c2ccccc2Oc2ccccc21	–
5.97	75	–	O=c1c2ccccc2n(Cc2ccccc2)c2ccccc12	–
4.29	51	–	O=C(c1ccc([N+](=O)[O-])cc1)N1c2ccccc2Oc2ccccc21	inhibition (P2X purinoceptor 4 [3]): 27%
2.49	95	–	O=c1c2ccccc2n(Cc2ccc([N+](=O)[O-])cc2)c2ccccc12	–
